Test results: ChEMBL document CHEMBL1687707, “Changes in the plasmodial surface anion channel reduce leupeptin uptake and can confer drug resistance in Plasmodium falciparum-infected erythrocytes” (Antimicrob Agents Chemother, 2008)
pIC50: −log10 of the molar value. Active and inactive are the calls of the source. The rule behind the calls is not given here.

Assays:
[1] = Inhibition of PSAC-mediated sorbitol uptake in erythrocytes infected with leupeptin resistant-Plasmodium falciparum HB3-leuR1 at 50 uM; type: cell-based
[2] = Activity of PSAS assessed as channel-mediated drug uptake measured by inhibition of papain-mediated substrate hydrolysis by Plasmodium falciparum HB3 infected erythrocyte cytosol harvested from cells incubated at 40 uM for 15 mins by Z-Phe-Arg-AMC substrate hydrolysis assay
Outline: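 They were counted, then lysed at 20% hematocrit with 0.05% saponin. Cytosol from 10⁸ cells went into pH 5.5 acetate with 10 mM DTT and 150 ng/ml papain, then 50 μM Z-Phe-Arg-AMC. Rates came from 353/442 nm readings over 10 min; four experiments.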

[3] = Activity of PSAS assessed as channel-mediated drug uptake measured by inhibition of papain-mediated substrate hydrolysis by Plasmodium falciparum HB3 infected erythrocyte cytosol harvested from cells incubated at 40 uM for 15 mins in presence og PSAC antagonist NPF1 by Z-Phe-Arg-AMC substrate hydrolysis assay; type: functional
Outline: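 Erythrocyte cytosol was released with 0.05% saponin, and 10⁸-cell equivalents were incubated with 150 ng/ml papain and 10 mM DTT at pH 5.5. Z-Phe-Arg-AMC (50 μM) hydrolysis was read every 2 min for 10 min, given as percent inhibition; four experiments.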

[4] = Activity of PSAS assessed as channel-mediated drug uptake measured by inhibition of papain-mediated substrate hydrolysis by leupeptin resistant-Plasmodium falciparum HB3-leuR1 infected erythrocyte cytosol harvested from cells incubated at 40 uM for 15 mins by Z-Phe-Arg-AMC substrate hydrolysis assay
Plasmodium falciparum [5] = assay: Antimicrobial activity against leupeptin resistant-Plasmodium falciparum HB3-leuR1 mutant infected in erythrocytes assessed as growth inhibition after 72 hrs in presence of PSAC antagonist NPF1 by SYBR Green I-based fluorescence assay; type: functional, organism-based
Outline: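 SYBR green I growth assay for 72 h at 37°C using serial dilutions of several fixed molar ratios of leupeptin and NPF-1. IC50 of each agent interpolated for each ratio and plotted as an isobologram. Background subtracted using chloroquine-killed cultures.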

Falcipain 2 [6] = target: Falcipain 2 (Plasmodium falciparum, UniProt Q9N6S8); assay: Inhibition of Cysteine protease falcipain-2 in Plasmodium falciparum HB3-leuR1 mutant infected erythrocytes by Z-Phe-Arg-AMC substrate hydrolysis assay
Outline: (§1)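 Soluble extracts from trophozoite-infected erythrocytes enriched to 95–99% parasitemia (Percoll-sorbitol). Adjusted to 40 μg/ml protein in 0.1 M sodium acetate pH 5.5 with 10 mM DTT, with or without leupeptin. Prewarmed to 37°C; 50 μM Z-Phe-Arg-AMC added; fluorescence 353/442 nm read every 2 min. Rates by regression over 10–90 min, triplicate. K0.5 fit with Hill coefficient 1.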

Falcipain 2 [7] = target: T1, Falcipain 2 (Plasmodium falciparum, UniProt Q9N6S8); assay: Inhibition of Cysteine protease falcipain-2 in Plasmodium falciparum HB3 infected erythrocytes by Z-Phe-Arg-AMC substrate hydrolysis assay
T1 sequence (Q9N6S8 whole entry): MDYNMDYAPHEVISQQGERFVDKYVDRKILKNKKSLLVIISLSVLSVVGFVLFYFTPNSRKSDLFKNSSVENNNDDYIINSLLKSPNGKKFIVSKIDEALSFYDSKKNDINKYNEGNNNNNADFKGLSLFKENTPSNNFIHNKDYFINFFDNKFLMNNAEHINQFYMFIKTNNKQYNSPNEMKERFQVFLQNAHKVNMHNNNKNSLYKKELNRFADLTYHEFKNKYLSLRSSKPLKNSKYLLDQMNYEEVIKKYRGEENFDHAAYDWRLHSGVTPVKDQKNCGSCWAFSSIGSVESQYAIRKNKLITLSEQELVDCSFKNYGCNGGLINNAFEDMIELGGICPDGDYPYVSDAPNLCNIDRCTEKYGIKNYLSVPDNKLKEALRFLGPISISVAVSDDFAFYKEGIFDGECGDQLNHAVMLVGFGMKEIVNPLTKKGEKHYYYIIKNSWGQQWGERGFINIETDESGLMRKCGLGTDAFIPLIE
Outline: (§2)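 Soluble extracts came from trophozoite-infected cells enriched to 95–99% parasitemia. They were set at 40 μg/ml protein in 0.1 M sodium acetate pH 5.5 with 10 mM DTT and leupeptin, prewarmed to 37°C, then given 50 μM Z-Phe-Arg-AMC. Fluorescence (353/442 nm) was read every 2 min, with rates regressed over 10–90 min and triplicate means. K0.5 came from a 1:1 fit; n=4.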

Plasmodium falciparum [8] = assay: Induction of parasite morphology changes in wild type Plasmodium falciparum HB3 infected in erythrocytes assessed as occurrence of enlarged digestive vacuoles by transmission electron microscopy; type: functional, organism-based
Outline: (§3)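 For electron microscopy, infected erythrocytes were cultured with 100 μM leupeptin for 6 h. They were fixed overnight at 4°C in 2.5% glutaraldehyde/4% paraformaldehyde in 0.1 M cacodylate pH 7.4, postfixed in osmium tetroxide/ferricyanide and stained with uranyl acetate. Samples were Spurr-embedded, and thin sections were lead/uranyl stained and imaged at 80 kV.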

Plasmodium falciparum [9] = assay: Induction of parasite morphology changes in leupeptin resistant-Plasmodium falciparum HB3-leuR1 mutant infected in erythrocytes assessed as occurrence of enlarged digestive vacuoles by transmission electron microscopy; type: functional, organism-based
[10] = target: T2, Cysteine protease falcipain-3 (Plasmodium falciparum, UniProt Q9NAW4); assay: Inhibition of Cysteine protease falcipain-3 in Plasmodium falciparum HB3 infected erythrocytes by Z-Phe-Arg-AMC substrate hydrolysis assay; outline: as §2
T2 sequence (Q9NAW4 whole entry): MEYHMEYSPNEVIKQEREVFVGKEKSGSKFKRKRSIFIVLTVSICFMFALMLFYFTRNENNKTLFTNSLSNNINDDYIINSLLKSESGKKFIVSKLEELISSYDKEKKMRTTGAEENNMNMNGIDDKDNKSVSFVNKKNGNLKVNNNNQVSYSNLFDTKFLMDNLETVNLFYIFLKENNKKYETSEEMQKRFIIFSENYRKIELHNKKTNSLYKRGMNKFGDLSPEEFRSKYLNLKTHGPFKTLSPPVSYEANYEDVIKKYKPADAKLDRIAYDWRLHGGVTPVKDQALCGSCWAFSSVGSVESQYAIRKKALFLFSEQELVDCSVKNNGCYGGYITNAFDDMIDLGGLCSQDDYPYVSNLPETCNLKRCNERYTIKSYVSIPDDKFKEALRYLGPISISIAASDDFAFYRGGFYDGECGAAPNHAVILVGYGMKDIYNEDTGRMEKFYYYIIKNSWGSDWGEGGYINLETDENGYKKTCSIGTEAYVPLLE

[11] = target: Cysteine protease falcipain-3 (Plasmodium falciparum, UniProt Q9NAW4); assay: Inhibition of Cysteine protease falcipain-3 in Plasmodium falciparum HB3-leuR1 mutant infected erythrocytes by Z-Phe-Arg-AMC substrate hydrolysis assay; outline: as §1
[12] = Inhibition of PSAC-mediated sorbitol uptake in erythrocytes infected with Plasmodium falciparum HB3 at 50 uM; type: cell-based
Outline: (§4)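 Percoll-sorbitol-enriched trophozoite-infected cells were washed in PBS, then suspended at 0.5% hematocrit in 280 mM sorbitol, 20 mM sodium HEPES and 0.1 mg/ml BSA, pH 7.4, with PSAC antagonists. Osmotic lysis kinetics gave half-times, and K0.5 was fitted by nonlinear least squares.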

Plasmodium falciparum [13] = assay: Reduction in formation of hemozoin crystals in wild type Plasmodium falciparum HB3 infected in erythrocytes at 100 uM for 6 hrs by transmission electron microscopy; type: functional, organism-based; outline: as §3
Plasmodium falciparum [14] = assay: Reduction in formation of hemozoin crystals in leupeptin resistant-Plasmodium falciparum HB3-leuR1 mutant infected in erythrocytes at 100 uM for 6 hrs by transmission electron microscopy; type: functional, organism-based
Outline: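 Infected erythrocytes cultured with 100 μM leupeptin for 6 h. Fixed overnight at 4°C in 2.5% glutaraldehyde-4% paraformaldehyde in cacodylate pH 7.4. Postfixed in osmium tetroxide-ferricyanide, stained with uranyl acetate, embedded in Spurr's resin. Thin sections stained with uranyl acetate/lead citrate and imaged at 80 kV.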

[15] = target: T3, Falcipain 2 (Plasmodium falciparum) (UniProt Q9N6S8); assay: Inhibition of Cysteine protease falcipain-2 in Plasmodium falciparum HB3 infected erythrocytes assessed as slowing of substrate hydrolysis by Z-Phe-Arg-AMC substrate hydrolysis assay; outline: as §1
T3 sequence (whole entry): T1 sequence (Q9N6S8 whole entry)

[16] = target: T3, Falcipain 2 (Plasmodium falciparum); assay: Inhibition of Cysteine protease falcipain-2 in Plasmodium falciparum HB3-leuR1 mutant infected erythrocytes assessed as slowing of substrate hydrolysis by Z-Phe-Arg-AMC substrate hydrolysis assay; outline: as §1
[17] = target: T4, Cysteine protease falcipain-3 (Plasmodium falciparum) (UniProt Q9NAW4); assay: Inhibition of Cysteine protease falcipain-3 in Plasmodium falciparum HB3 infected erythrocytes assessed as slowing of substrate hydrolysis by Z-Phe-Arg-AMC substrate hydrolysis assay; outline: as §1
T4 sequence (whole entry): T2 sequence (Q9NAW4 whole entry)

[18] = target: T4, Cysteine protease falcipain-3 (Plasmodium falciparum); assay: Inhibition of Cysteine protease falcipain-3 in Plasmodium falciparum HB3-leuR1 mutant infected erythrocytes assessed as slowing of substrate hydrolysis by Z-Phe-Arg-AMC substrate hydrolysis assay; outline: as §1
Plasmodium falciparum [19] = assay: Reduction in hemozoin production in wild type Plasmodium falciparum HB3 infected in erythrocytes at 50 uM for 18 hrs by absorbance scan at 400 nm
Plasmodium falciparum [20] = assay: Reduction in hemozoin production in leupeptin resistant-Plasmodium falciparum HB3-leuR1 mutant infected in erythrocytes at 50 uM for 18 hrs by absorbance scan at 400 nm
Plasmodium falciparum [21] = assay: Antimicrobial activity against wild type Plasmodium falciparum HB3 infected in erythrocytes assessed as growth inhibition after 5 days by SYBR Green I-based fluorescence assay; details: HB3, 5 days
Plasmodium falciparum [22] = assay: Antimicrobial activity against leupeptin resistant-Plasmodium falciparum HB3-leuR1 mutant infected in erythrocytes assessed as growth inhibition after 5 days by SYBR Green I-based fluorescence assay; details: HB3-leuR1, 5 days
[23] = Inhibition of PSAC-mediated sorbitol uptake in erythrocytes infected with Plasmodium falciparum HB3 at 100 to 5000 uM by osmotic lysis half-time determination assay; type: cell-based; outline: as §4
[24] = Inhibition of PSAC-mediated sorbitol uptake in erythrocytes infected with leupeptin resistant-Plasmodium falciparum HB3-leuR1 by osmotic lysis half-time determination assay; type: cell-based
[25] = Inhibition of single PSAC in erythrocytes infected with Plasmodium falciparum HB3 at 100 to 5000 uM by cell attached patch clamp method; type: cell-based
Outline: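 Cell-attached patch-clamp recordings were made on trophozoite-stage infected erythrocytes. Bath and pipette solutions were symmetric: 1,000 mM choline chloride, 115 mM NaCl, 10 mM MgCl₂, 5 mM CaCl₂ and 20 mM sodium HEPES, pH 7.4.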

[26] = Inhibition of single PSAC in erythrocytes infected with leupeptin resistant-Plasmodium falciparum HB3-leuR1 cell attached patch clamp method; type: cell-based
Plasmodium falciparum [27] = assay: Antimicrobial activity against leupeptin resistant-Plasmodium falciparum HB3-leuR1 mutant infected in erythrocytes assessed as growth inhibition after 72 hrs by SYBR Green I-based fluorescence assay; type: functional, organism-based; details: HB3-leuR1, 72 h
Outline: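 Sorbitol-synchronized cultures seeded at 0.2–0.5% parasitemia, 5% hematocrit in RPMI 1640/25 mM HEPES/2% serum/hypoxanthine. Incubated 72 h at 37°C in 5% O₂-5% CO₂. Freeze-thaw, then SYBR green I, 30 min dark, fluorescence 485/528 nm. Triplicate means with background subtracted (20 μM chloroquine-killed cultures). IC50 by nonlinear fit, three or more experiments.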

Plasmodium falciparum [28] = assay: Antimicrobial activity against wild type Plasmodium falciparum HB3 infected in erythrocytes assessed as growth inhibition after 72 hrs by SYBR Green I-based fluorescence assay; type: functional, organism-based; details: HB3, 72 h

CC(=O)N[C@@H](CC(C)C)C(=O)N[C@@H](CC(C)C)C(=O)N[C@H](C=O)CCCNC(=N)N [LEUPEPTIN]
inhibition [1]: inactive | Activity [2]: Active | Activity [3]: inactive | Activity [4]: inactive | growth inhibition (GI) (Plasmodium falciparum [5]): inactive | pIC50 (Falcipain 2 [6]): 7.01 | pIC50 (Falcipain 2 [7]): 7.06 | Activity (Plasmodium falciparum [8]): Active | Activity (Plasmodium falciparum [9]): inactive | pIC50 [10]: 7.06 | pIC50 [11]: 7.01 | inhibition [12]: inactive | Activity (Plasmodium falciparum [13]): Active | Activity (Plasmodium falciparum [14]): inactive | inhibition [15]: Active | inhibition [16]: Active | inhibition [17]: Active | inhibition [18]: Active | Activity (Plasmodium falciparum [19]): Active | Activity (Plasmodium falciparum [20]): inactive | pIC50 (Plasmodium falciparum [21]): 4.74 | pIC50 (Plasmodium falciparum [22]): 4.13

O=C(CCc1ccc(O)cc1)c1c(O)cc(O)cc1O[C@@H]1O[C@H](CO)[C@@H](O)[C@H](O)[C@H]1O [PHLORIZIN]
inhibition [23]: Active | inhibition [24]: inactive | pIC50 [25]: 4.77 | pIC50 [26]: 3.47

CN(CC[C@H](N)CC(=O)N[C@H]1C=C[C@H](n2ccc(N)nc2=O)O[C@@H]1C(=O)O)C(=N)N [BLASTICIDIN_S]
pIC50 (Plasmodium falciparum [21]): 6.37 | pIC50 (Plasmodium falciparum [22]): 5.94

CC(C)CC(=O)N[C@H](C(=O)N[C@H](C(=O)N[C@@H](CC(C)C)[C@@H](O)CC(=O)N[C@@H](C)C(=O)N[C@@H](CC(C)C)[C@@H](O)CC(=O)O)C(C)C)C(C)C [PEPSTATIN]
pIC50 (Plasmodium falciparum [21]): 4.41 | pIC50 (Plasmodium falciparum [22]): 4.53

CC(C)C[C@H](NC(=O)[C@H]1O[C@@H]1C(=O)O)C(=O)NCCCCN=C(N)N [E-64]
pIC50 (Plasmodium falciparum [21]): 5.43 | pIC50 (Plasmodium falciparum [22]): 5.23

C[C@@H]1CC[C@H]2[C@@H](C)C(=O)O[C@@H]3O[C@@]4(C)CC[C@@H]1[C@]32OO4 [ARTEMISININ]
pIC50 (Plasmodium falciparum [27]): 8.11 | pIC50 (Plasmodium falciparum [28]): 8.08

C=C[C@H]1CN2CC[C@H]1C[C@H]2[C@H](O)c1ccnc2ccc(OC)cc12 [QUININE]
pIC50 (Plasmodium falciparum [27]): 7.13 | pIC50 (Plasmodium falciparum [28]): 7.11
